Measured values as given in ChEMBL document CHEMBL1137655, “Isoxyl activation is required for bacteriostatic activity against Mycobacterium tuberculosis” (2007).
Calls of active or inactive are those of the source. No cut-off for these calls is given here.

What was measured:
Assay type in all cases: functional, organism-based
Conditions in all cases: Mycobacterium bovis BCG str. Pasteur 1173P2
[1] = tested on: Mycobacterium tuberculosis variant bovis; experiment: Inhibition of mycolic acid synthesis in Mycobacterium bovis BCG Pasteur 1173P2 sonicates assessed as inhibition of ketomycolates production using partially purified EthA as cofactor by autoradiography
Summary of the method: (§1)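 BCG sonicate (3 mg protein) with 1 μCi [1,2-14C]acetate, ISO 0, 2 or 5 μg/ml final, ±purified EthA (up to 10 μg), 25 mM Tris-HCl pH 7.5; 10 min ice, 2 h 37°C; mycolic acid methyl esters by TLC (hexane:ethyl acetate 95:5) and autoradiography.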

[2] = tested on: Mycobacterium tuberculosis variant bovis; experiment: Inhibition of mycolic acid synthesis in Mycobacterium bovis BCG Pasteur 1173P2 sonicates assessed as inhibition of ketomycolates production by autoradiography; summary of the method: as §1
[3] = tested on: Mycobacterium tuberculosis variant bovis; experiment: Inhibition of mycolic acid synthesis in Mycobacterium bovis BCG Pasteur 1173P2 sonicates assessed as inhibition of alphamycolates production by autoradiography; summary of the method: as §1
[4] = tested on: Mycobacterium tuberculosis variant bovis; experiment: Inhibition of mycolic acid synthesis in Mycobacterium bovis BCG Pasteur 1173P2 sonicates assessed as inhibition of alphamycolates production using partially purified EthA as cofactor by autoradiography; summary of the method: as §1

CC(C)CCOc1ccc(NC(=S)Nc2ccc(OCCC(C)C)cc2)cc1 [TIOCARLIDE]
Activity [1]: inactive | Activity [2]: Active | Activity [3]: Active | Activity [4]: inactive
